Assay results from ChEMBL document CHEMBL3046951, “Volatile constituents from the leaves of Callicarpa japonica Thunb. and their antibacterial activities” (2004).

Tests used:
Type in all cases: functional
Listeria monocytogenes [1] = assay: Antimicrobial activity against Listeria monocytogenes ATCC 19111 assessed as growth inhibition rate at 10.36 mg/l after 72 hr by spectrophotometry; conditions: ATCC 19111, 72 h, read-out: GI
In short: (§1)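 L. monocytogenes was grown at 30 °C in tryptic soy broth, subcultured for 18 h, and exposed to pure volatile compounds (>95% purity). Growth was followed by Bioscreen C optical density every 24 h for 72 h against a 10% Tween 80 control.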

Staphylococcus aureus [2] = assay: Antimicrobial activity against Staphylococcus aureus ATCC 25923 assessed as growth inhibition rate at 10.36 mg/l after 72 hr by spectrophotometry; conditions: ATCC 25923, 72 h, read-out: GI
Vibrio parahaemolyticus [3] = assay: Antimicrobial activity against Vibrio parahaemolyticus ATCC 33844 assessed as growth inhibition rate at 10.36 mg/l after 72 hr by spectrophotometry; conditions: ATCC 33844, 72 h, read-out: GI
Escherichia coli [4] = assay: Antimicrobial activity against Escherichia coli O157:H7 ATCC 43894 assessed as growth inhibition rate at 10.36 mg/l after 72 hr by spectrophotometry; conditions: O157:H7 ATCC 43894, 72 h, read-out: GI
Salmonella typhimurium [5] = assay: Antimicrobial activity against Salmonella enterica subsp. enterica serovar Typhimurium ATCC 14028 assessed as growth inhibition rate at 10.36 mg/l after 72 hr by spectrophotometry; conditions: ATCC 14028, 72 h, read-out: GI
In short: (§2)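 Salmonella Typhimurium ATCC 14028 grown in nutrient broth at 30 °C, precultured 24 h, then subcultured 1:100 for 18 h before testing. Single volatile compounds (>95% pure) were added. OD was read every 24 h over 72 h in a Bioscreen C, with 10% Tween 80 as the comparison control.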

Bacillus cereus [6] = assay: Antimicrobial activity against Bacillus cereus ATCC 11778 assessed as growth inhibition rate at 10.36 mg/l after 72 hr by spectrophotometry; conditions: ATCC 11778, 72 h, read-out: GI
In short: (§3)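 Pure volatile compounds (purity >95%; one at 90%) were tested against B. cereus ATCC 11778. The strain was grown at 30 °C in nutrient broth for 24 h, then subcultured for 18 h. Optical density was read in a Bioscreen C every 24 h for 72 h, with 10% Tween 80 as the control.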

Listeria monocytogenes [7] = assay: Antimicrobial activity against Listeria monocytogenes ATCC 19111 assessed as growth inhibition rate at 43.2 mg/l after 72 hr by spectrophotometry; conditions: ATCC 19111, 72 h, read-out: GI; in short: as §1
Staphylococcus aureus [8] = assay: Antimicrobial activity against Staphylococcus aureus ATCC 25923 assessed as growth inhibition rate at 43.2 mg/l after 72 hr by spectrophotometry; conditions: ATCC 25923, 72 h, read-out: GI
Vibrio parahaemolyticus [9] = assay: Antimicrobial activity against Vibrio parahaemolyticus ATCC 33844 assessed as growth inhibition rate at 43.2 mg/l after 72 hr by spectrophotometry; conditions: ATCC 33844, 72 h, read-out: GI
Escherichia coli [10] = assay: Antimicrobial activity against Escherichia coli O157:H7 ATCC 43894 assessed as growth inhibition rate at 43.2 mg/l after 72 hr by spectrophotometry; conditions: O157:H7 ATCC 43894, 72 h, read-out: GI
Salmonella typhimurium [11] = assay: Antimicrobial activity against Salmonella enterica subsp. enterica serovar Typhimurium ATCC 14028 assessed as growth inhibition rate at 43.2 mg/l after 72 hr by spectrophotometry; conditions: ATCC 14028, 72 h, read-out: GI; in short: as §2
Bacillus cereus [12] = assay: Antimicrobial activity against Bacillus cereus ATCC 11778 assessed as growth inhibition rate at 43.2 mg/l after 72 hr by spectrophotometry; conditions: ATCC 11778, 72 h, read-out: GI; in short: as §3

Row | Compound | inhibition of growth at 10.36 µg/mL (Listeria monocytogenes [1]) | inhibition of growth at 10.36 µg/mL (Staphylococcus aureus [2]) | inhibition of growth at 10.36 µg/mL (Vibrio parahaemolyticus [3]) | inhibition of growth at 10.36 µg/mL (Escherichia coli [4]) | inhibition of growth at 10.36 µg/mL (Salmonella typhimurium [5]) | inhibition of growth at 10.36 µg/mL (Bacillus cereus [6]) | inhibition of growth at 43.2 µg/mL (Listeria monocytogenes [7]) | inhibition of growth at 43.2 µg/mL (Staphylococcus aureus [8]) | inhibition of growth at 43.2 µg/mL (Vibrio parahaemolyticus [9]) | inhibition of growth at 43.2 µg/mL (Escherichia coli [10]) | inhibition of growth at 43.2 µg/mL (Salmonella typhimurium [11]) | inhibition of growth at 43.2 µg/mL (Bacillus cereus [12])
1 | CC/C=C\CO [CIS-2-PENTEN-1-OL] | 0% | 8.1% | 10.5% | 21.9% | 9.4% | 20.4% | – | – | – | – | – | –
2 | CC/C=C\CCO [CIS-3-HEXENOL] | – | – | – | – | – | – | 10.3% | 21.6% | 73.7% | 41% | 56.2% | 14.3%
